Key:
[1] = organism: Homo sapiens; experiment: Human microsome stabilities are reported as the ratio of the % remaining after a 1 hr incubation versus the internal standard thrombin inhibitor; assay type: functional; parameters: unit not given here
[2] = t1/2 in dog; assay type: ADME, organism-based, Canis lupus familiaris; conditions: in vivo
Procedure, shortened: (§1)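 Dog pharmacokinetics after oral dosing at 1 mg/kg, or at 0.7 or 0.5 mg/kg where footnoted. Cmax (µM) and oral half-life (h) from plasma levels.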

[3] = Partition coefficient (logP) of the compound; assay type: physicochemical; conditions: octanol/water
[4] = target: Prothrombin (Homo sapiens, UniProt P00734); experiment: Inhibitory activity against human thrombin
[5] = organism: Homo sapiens; experiment: Concentration required to double the activated partial thromboplastin time (aPPT) in human plasma; assay type: functional, cell-free
Procedure, shortened: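 Anticoagulant assay in human plasma. The value is the concentration of inhibitor that doubles the activated partial thromboplastin time (2×aPTT).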

[6] = Maximum plasma concentration (Cmax) in dog at a dose of 1 mg/kg; assay type: ADME, organism-based, Canis lupus familiaris; parameters: dose 1 mg/kg; procedure, shortened: as §1
[7] = Compound was tested for percent protein binding (PB) in dog; assay type: ADME, organism-based, Canis lupus familiaris; conditions: read-out: PB (converted)
Procedure, shortened: (§2)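 Plasma protein binding given as percent free drug, measured in dog plasma and in human plasma.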

[8] = Compound was tested for percent protein binding (PB) in human; assay type: ADME; conditions: read-out: PB (converted); procedure, shortened: as §2
[9] = Plasma clearance (pharmacokinetic parameter) in dog was determined; assay type: ADME, organism-based, Canis lupus familiaris; conditions: read-out: Clp
Procedure, shortened: (§3)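 Dog pharmacokinetics. Parameters are plasma clearance (mL/min/kg), volume of distribution (L/kg), iv half-life (h) and oral bioavailability F (%).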

[10] = Half life period after intravenous administration in dog; assay type: ADME, organism-based, Canis lupus familiaris; conditions: in vivo; procedure, shortened: as §3
[11] = Vd in dog; assay type: ADME, organism-based, Canis lupus familiaris; conditions: in vivo; procedure, shortened: as §3
[12] = Maximum plasma concentration (Cmax) in dog at a dose of […] mg/kg; assay type: ADME, organism-based, Canis lupus familiaris
[13] = Oral bioavailability in dog; assay type: ADME, organism-based, Canis lupus familiaris; conditions: in vivo; procedure, shortened: as §3

Structure (SMILES) | Ratio [1] | half-life [2] [h] | logP [3] | Ki [4] [nM] | Concentration [5] [µM] | Cmax [6] [nM] | fraction unbound [7] | fraction unbound [8] | clearance [9] [mL/min/kg] | half-life [10] [h] | Vd [11] [L/kg] | Cmax ([12]; 0.5 mg/kg) [nM] | Cmax ([12]; 0.7 mg/kg) [nM] | bioavailability [13] [%]
O=C(Cn1c(Cl)cnc(NCC(F)(F)c2cccc[n+]2[O-])c1=O)NCc1c(F)ccc(F)c1F | 0.04 | 3.5 | 1.42 | 1.1 | 0.31 | 1510 | – | – | – | – | – | – | – | –
O=C(Cn1c(Cl)cnc(NCC(F)(F)c2ccccn2)c1=O)NCc1ncccc1F [DPOC-4088] | – | – | – | – | 0.78 | – | 0.67 | 0.86 | 2.2 | 4.5 | 0.62 | – | – | –
O=C(Cn1c(Cl)cnc(NCC(F)(F)c2cccc[n+]2[O-])c1=O)NCc1c(F)cccc1F | 3.4 | 6.2 | 1.23 | 0.85 | 0.33 | 210 | – | – | – | – | – | – | – | –
O=C(Cn1c(Cl)cnc(NCC(F)(F)c2cccc[n+]2[O-])c1=O)NCc1cccc(F)c1 | 0.71 | 4.1 | Not Active | 7.3 | 0.86 | – | – | – | – | – | – | 1370 | – | –
Cc1ccccc1CNC(=O)Cn1c(Cl)cnc(NCC(F)(F)c2cccc[n+]2[O-])c1=O | – | 3.6 | 1.74 | – | 0.77 | 1760 | – | – | – | – | – | – | – | –
COc1cccc(CNC(=O)Cn2c(Cl)cnc(NCC(F)(F)c3cccc[n+]3[O-])c2=O)c1 | 0.71 | 2.8 | 1.31 | 1.2 | 0.43 | 1220 | – | – | – | – | – | – | – | –
O=C(Cn1c(Cl)cnc(NCC(F)(F)c2cccc[n+]2[O-])c1=O)NCc1c(F)cccc1C(F)(F)F | 0 | 2.4 | 1.89 | 1.3 | 0.88 | – | – | – | – | – | – | – | 70 | –
O=C(Cn1c(Cl)cnc(NCC(F)(F)c2cccc[n+]2[O-])c1=O)NCc1ccccc1 | 1.3 | 6.3 | 1.23 | 7 | 0.94 | 3200 | – | – | – | – | – | – | – | –
O=C(Cn1c(Cl)cnc(NCC(F)(F)c2cccc[n+]2[O-])c1=O)NCc1ccccc1OC(F)(F)F | 0 | 3 | 2.34 | 2.4 | 0.81 | 1670 | – | – | – | – | – | – | – | –
O=C(Cn1c(Cl)cnc(NCC(F)(F)c2cccc[n+]2[O-])c1=O)NCc1cccc(Cl)c1 | 0 | 2.6 | Not Active | 0.26 | 0.23 | – | – | – | – | – | – | 1910 | – | –
O=C(Cn1c(Cl)cnc(NCC(F)(F)c2cccc[n+]2[O-])c1=O)NCc1ccc(F)c(Cl)c1 | 0 | 2.4 | 1.98 | 3.6 | 0.78 | 420 | – | – | – | – | – | – | – | –
O=C(Cn1c(Cl)cnc(NCC(F)(F)c2cccc[n+]2[O-])c1=O)NCc1ncccc1Cl | 1.3 | 5.5 | 0.75 | 2.9 | 0.47 | – | 0.5 | 0.59 | 3.03 | 6 | 1.17 | – | 1090 | –
O=C(Cn1c(Cl)cnc(NCC(F)(F)c2cccc[n+]2[O-])c1=O)NCc1cc(F)ccc1F | 0.05 | 3.9 | Not Active | 2.4 | 0.43 | 2290 | – | – | – | – | – | – | – | –
COc1ccccc1CNC(=O)Cn1c(Cl)cnc(NCC(F)(F)c2cccc[n+]2[O-])c1=O | 0.44 | 3.8 | 1.36 | 3 | 0.56 | – | – | – | – | – | – | 2480 | – | –
O=C(Cn1c(Cl)cnc(NCC(F)(F)c2cccc[n+]2[O-])c1=O)NCc1cccc(Br)c1 | 0.14 | 3.6 | 2.11 | 0.19 | 0.28 | 1010 | – | – | – | – | – | – | – | –
O=C(Cn1c(Cl)cnc(NCC(F)(F)c2cccc[n+]2[O-])c1=O)NCc1cc(F)ccc1C(F)(F)F | 0 | 2.8 | 1.99 | 1.7 | 0.63 | 990 | – | – | – | – | – | – | – | –
O=C(Cn1c(Cl)cnc(NCC(F)(F)c2ccccn2)c1=O)NCc1ccccc1F | – | – | – | 4.8 | 1.24 | 17 | – | – | – | – | – | – | – | –
CCOc1ccccc1CNC(=O)Cn1c(Cl)cnc(NCC(F)(F)c2cccc[n+]2[O-])c1=O | 0.08 | 1.2 | 1.91 | 5.2 | 0.87 | 770 | – | – | – | – | – | – | – | –
O=C(Cn1c(Cl)cnc(NCC(F)(F)c2cccc[n+]2[O-])c1=O)NCc1ccccc1OC(F)F | 0 | 2.8 | 1.63 | 3 | 0.69 | 2030 | – | – | – | – | – | – | – | –
O=C(Cn1c(Cl)cnc(NCC(F)(F)c2cccc[n+]2[O-])c1=O)NCc1cccc(OC(F)F)c1 | 0.54 | 4.8 | 1.73 | 7 | 0.97 | 120 | – | – | – | – | – | – | – | –
Cc1cccc(CNC(=O)Cn2c(Cl)cnc(NCC(F)(F)c3cccc[n+]3[O-])c2=O)c1 | 0.58 | 1.1 | 1.81 | 0.8 | 0.3 | 2190 | – | – | – | – | – | – | – | –
O=C(Cn1c(Cl)cnc(NCC(F)(F)c2cccc[n+]2[O-])c1=O)NCc1ccccc1Cl | 0.15 | 2.9 | 1.89 | 2.5 | 0.54 | 700 | – | – | – | – | – | – | – | –
O=C(Cn1c(Cl)cnc(NCC(F)(F)c2cccc[n+]2[O-])c1=O)NCc1ncccc1F | 6.5 | 2.5 | 0.19 | 3.1 | 0.54 | 1780 | 0.2 | 0.3 | 4.91 | 2.9 | 1.13 | – | – | 83
O=C(Cn1c(Cl)cnc(NCC(F)(F)c2cccc[n+]2[O-])c1=O)NCc1cc(Cl)ccc1Cl | 1.04 | 2.1 | 2.61 | 0.087 | 0.39 | 110 | – | – | – | – | – | – | – | –
O=C(Cn1c(Cl)cnc(NCC(F)(F)c2cccc[n+]2[O-])c1=O)NCc1ccccc1OCC(F)(F)F | 0 | 2.5 | 1.93 | 1.8 | 0.58 | 2290 | – | – | – | – | – | – | – | –
O=C(Cn1c(Cl)cnc(NCC(F)(F)c2cccc[n+]2[O-])c1=O)NCc1cc(Cl)ccc1F | 0 | 2.1 | Not Active | 0.16 | 0.31 | 480 | – | – | – | – | – | – | – | –
O=C(Cn1c(Cl)cnc(NCC(F)(F)c2cccc[n+]2[O-])c1=O)NCc1cccc(Cl)c1Cl | 0.39 | 2.5 | 2.14 | 2 | 0.88 | 290 | – | – | – | – | – | – | – | –
O=C(Cn1c(Cl)cnc(NCC(F)(F)c2cccc[n+]2[O-])c1=O)NCc1ccccc1C(F)(F)F | 0.05 | 3.7 | 2.24 | 3.6 | 0.93 | – | – | – | – | – | – | 1430 | – | –

Reference: ChEMBL document CHEMBL1136692, “Pharmacokinetic optimization of 3-amino-6-chloropyrazinone acetamide thrombin inhibitors. Implementation of P3 pyridine N-oxides to deliver an orally bioavailable series containing P1 N-benzylamides” (Bioorg Med Chem Lett, 2003)
